One block for each molecule: values may come before it.
What was measured:
[1] = test system: GFP-tagged Chp1; assay: Peptide pull-down from Chp1GFP whole cell extracts; assay type: binding, fission yeast Schizosaccharomyces pombe; details: western blot, n=3
[2] = test system: Y41FΔago1; assay: Drug sensitivity serial dilution; assay type: cell-based, fission yeast Schizosaccharomyces pombe; details: 0 and 6 mM HU, 10-fold serial dilution
Summary of the method: (§1)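 Strains were grown overnight in YEA broth (3% glucose, 0.5% yeast extract, 75 mg/l adenine) to mid-log phase and adjusted to 1 × 10^7 cells/ml. Five ten-fold serial dilutions were made, and 3 μl of each was spotted onto plates with 0 or 6 mM HU.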

[3] = test system: Δcid12; assay: Drug sensitivity serial dilution; assay type: cell-based, fission yeast Schizosaccharomyces pombe; details: 0 and 6 mM HU, 10-fold serial dilution
Summary of the method: (§2)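 Deletion strains were cultured overnight to mid-log phase in YEA broth (3% glucose, 0.5% yeast extract, 75 mg/l adenine) and set to 1 × 10^7 cells/ml. Each culture went through five ten-fold serial dilution steps, and 3 μl spots were placed on HU-containing plates to assess growth.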

[4] = test system: Y41FΔchp1; assay: Drug sensitivity serial dilution; assay type: cell-based, fission yeast Schizosaccharomyces pombe; details: 0 and 6 mM HU, 10-fold serial dilution
Summary of the method: as §1

[5] = test system: Δclr3; assay: Drug sensitivity serial dilution; assay type: cell-based, fission yeast Schizosaccharomyces pombe; details: 0 and 6 mM HU, 10-fold serial dilution; compared with Δrik1, Δcid12, Δchp1
Summary of the method: as §2

[6] = test system: Δrik1; assay: Drug sensitivity serial dilution; assay type: cell-based, fission yeast Schizosaccharomyces pombe; details: 0 and 6 mM HU, 10-fold serial dilution
Summary of the method: as §2

[7] = test system: Δchp1; assay: Drug sensitivity serial dilution; assay type: cell-based, fission yeast Schizosaccharomyces pombe; details: 0 and 6 mM HU, 10-fold serial dilution
Summary of the method: as §1

[8] = test system: Δswi6; assay: Drug sensitivity serial dilution; assay type: cell-based, fission yeast Schizosaccharomyces pombe; details: 0 and 6 mM HU, 10-fold serial dilution; compared with Δrik1, Δcid12, Δchp1
Summary of the method: as §2

[9] = molecular target: biotinylated histone H3 N-terminal peptide harbouring a phosphorylated Y41; assay: pull-down

Molecule: AAPATGGVKKPH RY(p)RPGTVALR EIRRYQKSTE [Y41p]
Chp1-GFP association, phosphorylated versus unmodified (Y41F) peptide (in words) [1]: This observation was confirmed

Molecule: NC(=O)NO [HU, hydroxyurea]
HU sensitivity of double mutant relative to Δago1 (in words) [2]: strongly suppressed HU hypersensitivity
HU sensitivity (in words) [3]: HU hypersensitivity
HU sensitivity of double mutant relative to Δchp1 (in words) [4]: strongly suppressed HU hypersensitivity
HU sensitivity (in words) [5]: milder or no hypersensitivity
HU sensitivity (in words) [6]: HU hypersensitivity
HU sensitivity (in words) [7]: HU hypersensitivity
HU sensitivity (in words) [8]: milder or no hypersensitivity

fold change against the unmodified (Y41F) peptide [9]: 2.62 fold
B1: Chp1, endogenous (natural protein)
chain: MVSVKPLPDIDSNEGETDADVYEVEDILADRVNKNGINEYYIKWAGYDWYDNTWEPEQNLFGAEKVLKKWKKRKKLIAKGLLEPFDAEDNEAKKMKREKEILRQQRQKRKSELTQLSQKVKEKFKKMRKKPARRIVTIANDEEEEDDQTMDEDAFERKSMQGELKERNLTDKTSTLSTSFGETSPDVNPFYLSEWPTVTDSILLSKSLSSDAIPLKNGEIKSTMLMPSDSDNSVPGIQNSNNLENTGAFVENANSPQSNTPLSTFRHSSPLSLSPVITSDNDVANSLFFSNSTPLPSSLKIKKEAPKLETHTILVSDNSGSLTKQDILSYFAFIKGNIEVFFLKSPKKDKVCNMAYIQFDSIEQAKLAYDKGHPSWHVTLVKGKISTDMEECKVSKSILKTTPSKKANARSVSFTQTTTDTLSESEKFASNVDLDENFDFNVNVTNEDAKQLKKSVIGSSWTTVNNDWNSVSKSDQTFENDGASKVVPAGNITLNSDNSLHHSISESEDLSSASTLSDYFRFVLRVGKSLYYAGELSFDISKLKAETEHQQLLRSLVSCKQVDVLRFVTSQYLEVFGTCLTKVLSGSLCIRSDVDMTHFKNILNRGNGAGIVLGSNYTLLLFTEDNNALMNLYDCQGQSNSPFWMVIFEPLESILVEWSAKNLRPKKPYHKSQSYLSYLLQLGHIDLHKIGAFQATQILIVSKQPSPEAEELEDTFREAAIPTFRGLEIPESLFLSQNVFVFLNVSLEDDFDQLQFLTLAKRKSCKFFLFGLSLPLKSPNDSHVGTDFKKNNEPLDKLTYSQYLRPMFPKGGVVSVTLSALIKTPRLLELISPFLEIKKDSWILILPPSIVDMVKSYFVTNNPDKSLLEIQNLLNTLQRYLTNPALKNVTLYQDWDIVIDDSADVSLASTLQLYQKKNYDKYRRFVLIHELKNELTPVNGLDIVDYDEFKETFMRAIGLK

Reference: publication PMC5758876 (Nucleic Acids Research, 2017)
